Experimental data: ChEMBL document CHEMBL1938394, “Time-dependent slowly-reversible inhibition of monoamine oxidase A by N-substituted 1,2,3,6-tetrahydropyridines” (Bioorg Med Chem, 2011); call rule not given here

What was measured:
[1] = target: T1, Amine oxidase [flavin-containing] A (Homo sapiens, UniProt P21397); assay: Inhibition of human recombinant MAOA expressed in insect cells using kynuramine substrate after 60 mins
T1 sequence (P21397 whole entry): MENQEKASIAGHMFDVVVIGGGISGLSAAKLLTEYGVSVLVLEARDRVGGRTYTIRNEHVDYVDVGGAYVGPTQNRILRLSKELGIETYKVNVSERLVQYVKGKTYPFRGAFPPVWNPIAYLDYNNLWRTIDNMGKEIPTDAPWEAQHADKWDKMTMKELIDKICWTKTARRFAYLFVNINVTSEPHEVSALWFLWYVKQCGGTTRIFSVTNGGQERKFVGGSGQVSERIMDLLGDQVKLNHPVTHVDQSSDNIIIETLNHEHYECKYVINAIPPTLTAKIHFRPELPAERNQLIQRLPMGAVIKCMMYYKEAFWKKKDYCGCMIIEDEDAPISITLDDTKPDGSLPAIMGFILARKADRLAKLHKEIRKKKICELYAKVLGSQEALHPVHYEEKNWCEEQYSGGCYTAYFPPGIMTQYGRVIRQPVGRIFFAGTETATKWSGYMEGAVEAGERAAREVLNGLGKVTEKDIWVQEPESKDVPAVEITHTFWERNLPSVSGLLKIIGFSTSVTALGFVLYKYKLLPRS

Homo sapiens = species: Homo sapiens; assay: Selectivity index, ratio of IC50 for human recombinant MAOB to IC50 for human recombinant MAOA
In short: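 MAO-A (0.005 mg/mL; 150 μM kynuramine, 60 min, 37 °C, […]) and MAO-B (0.01 mg/mL; 1000 μM benzylamine, 30 min, 37 °C, perchloric acid stop, benzaldehyde by HPLC-UV at 254 nm) in isotonic 0.1 M phosphate pH 7.4. Inhibitor 0–7000 μM. IC50s from sigmoidal log curves in triplicate. SI = MAO-B IC50 / MAO-A IC50.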

[2] = target: T2, Amine oxidase [flavin-containing] B (Homo sapiens, UniProt P27338); assay: Inhibition of human recombinant MAOB expressed in insect cells using benzylamine hydrochloride as substrate after 30 mins
T2 sequence (P27338 whole entry): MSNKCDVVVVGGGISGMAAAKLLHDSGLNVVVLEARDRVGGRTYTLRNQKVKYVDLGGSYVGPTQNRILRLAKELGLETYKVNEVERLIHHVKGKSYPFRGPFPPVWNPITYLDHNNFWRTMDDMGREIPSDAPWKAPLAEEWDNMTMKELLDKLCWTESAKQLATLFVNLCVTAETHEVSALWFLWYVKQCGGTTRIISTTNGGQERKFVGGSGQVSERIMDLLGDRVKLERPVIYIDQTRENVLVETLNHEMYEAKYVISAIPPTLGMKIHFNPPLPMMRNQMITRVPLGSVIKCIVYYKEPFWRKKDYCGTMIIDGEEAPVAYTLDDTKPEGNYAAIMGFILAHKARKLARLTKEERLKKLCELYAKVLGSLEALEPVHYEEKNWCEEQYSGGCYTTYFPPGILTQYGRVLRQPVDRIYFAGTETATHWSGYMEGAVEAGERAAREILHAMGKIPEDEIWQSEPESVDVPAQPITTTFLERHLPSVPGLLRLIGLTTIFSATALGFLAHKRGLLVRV
In short: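 Human recombinant MAO-B (0.01 mg/mL) in 0.1 M isotonic phosphate buffer pH 7.4, inhibitor 0–7000 µM, benzylamine 1000 µM final, 30 min at 37 °C. Stopped with perchloric acid; benzaldehyde measured by reverse-phase HPLC with UV 254 nm. IC50 from sigmoidal log dose–response fit; triplicate, mean ± SD.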

[3] = target: T1, Amine oxidase [flavin-containing] A; assay: Inhibition of human recombinant MAOA expressed in insect cells assessed as oxidation of kynuramine substrate measured after additional substrate added after 90 mins incubation; conditions: 1.5 h
[4] = target: T1, Amine oxidase [flavin-containing] A; assay: Inhibition of human recombinant MAOA expressed in insect cells assessed as formation of 4-hydroxyquinoline at 5 uM preincubated for 1 hr before kynuramine substrate measured after 12 hrs of dialysis
In short: (§1)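 MAO-A (0.005 mg/mL) in 0.1 M sodium phosphate pH 7.4 made isotonic with NaCl, preincubated 1 h at 37 °C without substrate with inhibitor (final volume 1 mL), then dialyzed overnight at 0 °C against 250 mL buffer. Activity in dialysate read as product formation at 310 nm with 150 μM kynuramine over 60 min at 37 °C. 4-Hydroxyquinoline quantified by calibration curve. Means ± SD, n = 3.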

[5] = target: T1, Amine oxidase [flavin-containing] A; assay: Inhibition of human recombinant MAOA expressed in insect cells assessed as oxidation of kynuramine substrate at 5 uM up to 90 mins; conditions: 1.5 h
In short: (§2)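 Time course of kynuramine oxidation by recombinant human MAO-A at 37 °C in isotonic 0.1 M phosphate pH 7.4 with or without inhibitor. A second portion of substrate (150 μM kynuramine) was added at 90 min and fresh enzyme at 120 min, with product formation followed throughout.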

[6] = target: T1, Amine oxidase [flavin-containing] A; assay: Inhibition of human recombinant MAOA expressed in insect cells using kynuramine as substrate by Kitz-Wilson plot analysis
In short: (§3)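 Recombinant human MAO-A preincubated at 37 °C with inhibitor (2–5 μM) or buffer control for 0, 10, 20, 30 or 40 min before kynuramine (150 μM) was added. Activity read after 30 min as % of control, n = 3. Kitz–Wilson slope replot: Ki from reciprocal of x-intercept, kinact from reciprocal of y-intercept.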

[7] = target: T1, Amine oxidase [flavin-containing] A; assay: Time dependent inhibition of human recombinant MAOA expressed in insect cells using kynuramine as substrate at 5 uM preincubated up to 40 mins before kynuramine substrate addition; in short: as §3
[8] = target: T1, Amine oxidase [flavin-containing] A; assay: Inhibition of human recombinant MAOA expressed in insect cells assessed as oxidation of kynuramine substrate at 5 uM measured after additional enzyme added after 120 mins incubation; conditions: 2 h; in short: as §2
[9] = target: T1, Amine oxidase [flavin-containing] A; assay: Noncompetitive inhibition of human recombinant MAO-A assessed as dissociation constant for enzyme-inhibitor complex by Lineweaver-Burk plot analysis
[10] = target: T1, Amine oxidase [flavin-containing] A; assay: Noncompetitive inhibition of human recombinant MAO-A assessed as dissociation constant for enzyme-inhibitor-substrate complex by Lineweaver-Burk plot analysis
[11] = target: T1, Amine oxidase [flavin-containing] A; assay: Inhibition of human recombinant MAOA expressed in insect cells assessed as oxidation of kynuramine substrate at 5 uM measured after additional substrate added after 90 mins incubation; conditions: 1.5 h; in short: as §2
[12] = target: T1, Amine oxidase [flavin-containing] A; assay: Inhibition of human recombinant MAOA expressed in insect cells assessed as formation of 4-hydroxyquinoline at 5 uM preincubated for 1 hr before kynuramine substrate measured after 1 hr in presence of sodium borohydride
In short: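 MAO-A (0.005 mg/mL) preincubated 60 min at 37 °C with inhibitor in isotonic 0.1 M phosphate pH 7.4. NaBH4 (5 μL of 300 mM stock in water) then added and the mix held 15 min at 0 °C. It was dialyzed overnight at 0 °C, then read at 310 nm with 150 μM kynuramine over 60 min at 37 °C. Controls without inhibitor also got borohydride. n = 3.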

[13] = target: T3, MAO-A (amine oxidase [flavin-containing] A) (Homo sapiens, UniProt P21397); assay: Irreversible inhibition of human recombinant MAOA expressed in insect cells using kynuramine as substrate by Kitz-Wilson plot analysis; conditions: probe kynuramine; in short: as §3
T3 sequence (P21397 whole entry): T1 sequence (P21397 whole entry)

[14] = target: T1, Amine oxidase [flavin-containing] A; assay: Inhibition of human recombinant MAOA expressed in insect cells using kynuramine as substrate at 50 uM preincubated up to 40 mins before kynuramine substrate addition measured after 30 mins; conditions: 0.5 h
In short: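 MAO-A preincubated at 37 °C in 0.1 M isotonic phosphate buffer pH 7.4 with inhibitor, or buffer control, for […]. Diluted 50-fold into buffer containing kynuramine, then incubated 30 min. Activity is % of control; mean ± SD, n = 3.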

[15] = target: T1, Amine oxidase [flavin-containing] A; assay: Inhibition of human recombinant MAOA expressed in insect cells assessed as formation of 4-hydroxyquinoline at 0.5 uM preincubated for 1 hr before kynuramine substrate measured after 12 hrs of dialysis; in short: as §1
[16] = target: T1, Amine oxidase [flavin-containing] A; assay: Inhibition of human recombinant MAOA expressed in insect cells assessed as oxidation of kynuramine substrate at 6 mM measured after additional substrate added after 90 mins incubation; conditions: 1.5 h
In short: (§4)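 Recombinant human MAO-A incubated with kynuramine, with or without inhibitor. Product formation followed over time. A second equivalent of substrate (150 µM kynuramine) added at 90 min and fresh enzyme added at 120 min.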

[17] = target: T1, Amine oxidase [flavin-containing] A; assay: Mixed noncompetitive inhibition of human recombinant MAO-A assessed as dissociation constant for enzyme-inhibitor complex by Lineweaver-Burk plot analysis
In short: (§5)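 Human recombinant MAO-A (0.005 mg/mL) in 0.1 M sodium phosphate pH 7.4 made isotonic with NaCl, 37 °C, 30 min. Initial oxidation rates at four kynuramine levels (50–150 µM) without or with four inhibitor concentrations (range per compound, 5–1000 µM). Ki from Lineweaver–Burk plots and replots by linear regression; triplicate.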

[18] = target: T1, Amine oxidase [flavin-containing] A; assay: Mixed noncompetitive inhibition of human recombinant MAO-A assessed as dissociation constant for enzyme-inhibitor-substrate complex by Lineweaver-Burk plot analysis; in short: as §5
[19] = target: T1, Amine oxidase [flavin-containing] A; assay: Inhibition of human recombinant MAOA expressed in insect cells assessed as oxidation of kynuramine substrate at 6 mM measured after additional enzyme added after 120 mins incubation; conditions: 2 h, 6000 µM; in short: as §4

SMILES	IC50 [1] [µM]	Ratio IC50 (Homo sapiens)	IC50 [2] [µM]	inhibition (INH) [3]	also measured
C1=CCN(Cc2ccccc2)CC1	157	41.6	6540	Not Active	–
Clc1ccc(OCCCN2CC=CCC2)c(Cl)c1	2.6	25.4	66.4	–	inhibition (INH) [4]: Active; inhibition (INH) [5]: Active; Ki [6]: 7.4 µM; TDI [7]: Active; inhibition (INH) [8]: Active; Ki [9]: 2.2 µM; Ki [10]: 0.9 µM; inhibition (INH) [11]: Active; inhibition (INH) [12]: Active; kinact [13]: 0.002 s⁻¹
O=[N+]([O-])c1ccc(CCN2CC=CCC2)cc1	37.8	7.2	272	Not Active	inhibition (INH) [14]: Active
C#CCN(C)CCCOc1ccc(Cl)cc1Cl [CLORGILINE]	–	–	–	–	inhibition (INH) [15]: Active
CC1=CCN(CCc2ccccc2)CC1	623	2	1250	–	inhibition (INH) [16]: Active; Ki [17]: 408 µM; Ki [18]: 2590 µM; inhibition (INH) [19]: Active
Fc1ccc(CCN2CC=CCC2)cc1	27.3	193	5270	Not Active	–
